Key:
[1] = Cytotoxicity against human MDM cells by neutral red staining; type: cell-based
Procedure, shortened: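 Fifty percent cytotoxic concentration in monocyte-derived macrophages, assessed by neutral red staining.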

[2] = tested on: Human immunodeficiency virus 1; assay: Antiviral activity against HIV1 BAL in human MDM cells; type: functional, organism-based; conditions: Human immunodeficiency virus 1, BAL
Procedure, shortened: (§1)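 Monocyte-derived macrophages were infected with the macrophage-tropic HIV-1/Ba-L strain. HIV-1 replication was read as reverse transcriptase activity in culture supernatants. Values come from a single measurement.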

Plasma = assay: Inhibition of PAF-induced platelet aggregation in rabbit platelet-rich plasma; type: functional; conditions: Oryctolagus cuniculus
Procedure, shortened: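 Rabbit platelet-rich plasma was prepared from New Zealand rabbit auricular-artery blood collected in 3.8% citrate (pH 7.4) and spun 15 min at 1200 rpm. Antagonists in EtOH (10⁻² to 10⁻⁷ M) were added to stirred PRP for 2 min, then challenged with 2.5 nM PAF. Aggregation was followed by light transmission against a PAF-alone control. IC50 was taken from dose–response curves (five or six determinations).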

Rattus norvegicus [3] = assay: AUC in Sprague-Dawley rat at 100 mg/kg, iv normalized to 1 mg/kg; type: ADME, organism-based, Plasma; conditions: in vivo
Procedure, shortened: (§2)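 Single dose given to male Sprague–Dawley rats, three animals. Each animal received 100 mg/kg iv and 500 mg/kg orally. Plasma Cmax, t1/2, AUC and oral bioavailability were determined, and all parameters were normalized to a 1 mg/kg dose so the two routes could be compared.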

Rattus norvegicus [4] = assay: Cmax in Sprague-Dawley rat at 500 mg/kg, po normalized to 1 mg/kg; type: ADME, organism-based; parameters: dose 500 mg/kg, route oral; conditions: in vivo; procedure, shortened: as §2
Rattus norvegicus [5] = assay: Cmax in Sprague-Dawley rat at 100 mg/kg, iv normalized to 1 mg/kg; type: ADME, organism-based; parameters: dose 100 mg/kg, route intravenous; conditions: in vivo; procedure, shortened: as §2
[6] = Half life in Sprague-Dawley rat at 500 mg/kg, po normalized to 1 mg/kg; type: ADME, organism-based; conditions: in vivo; procedure, shortened: as §2
[7] = Partition coefficient, log P of the compound; type: physicochemical; conditions: octanol/water
[8] = Half life in Sprague-Dawley rat at 100 mg/kg, iv normalized to 1 mg/kg; type: ADME, organism-based; conditions: in vivo; procedure, shortened: as §2
[9] = Bioavailability in Sprague-Dawley rat at 500 mg/kg, po normalized to 1 mg/kg; type: ADME, organism-based; conditions: in vivo; procedure, shortened: as §2
Rattus norvegicus [10] = assay: AUC in Sprague-Dawley rat at 500 mg/kg, po normalized to 1 mg/kg; type: ADME, organism-based, Plasma; conditions: in vivo; procedure, shortened: as §2
[11] = tested on: Human immunodeficiency virus 1; assay: Inhibition of HIV1 BAL replication in MDM cells assessed by measuring reverse transcriptase at 100 uM; type: functional; conditions: Human immunodeficiency virus 1, BAL; procedure, shortened: as §1
Mus musculus = species: Mus musculus; assay: Blood-brain transfer coefficient in OF1 mouse by in situ brain perfusion method; type: ADME, organism-based; conditions: in vivo
Procedure, shortened: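 In situ brain perfusion in anaesthetized mice (ip xylazine 8 mg/kg, ketamine 140 mg/kg) through a right common carotid catheter. Perfusate was bicarbonate-buffered saline with 9 mM D-glucose, gassed 95% O2/5% CO2, pH 7.4, 37 °C, carrying [³H]tracer at 0.3–0.4 μCi/mL, with [¹⁴C]sucrose as vascular marker. Brain distribution volume was computed from right-hemisphere radioactivity; five animals.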

[12] = Cytotoxicity against human MDM cells by neutral red staining at 1 uM; type: cell-based
[13] = Cytotoxicity against human MDM cells by neutral red staining at 10 uM; type: cell-based

## CCC(=O)OCC1CN(C(=O)c2cc(OC)c(OC)c(OC)c2)CCN1C(=O)c1cc(OC)c(OC)c(OC)c1 (stereo not drawn)
[1]
  CC50: > 100 µM
[2]
  IC50: > 100 µM
Plasma
  IC50: 0.158 µM

## COc1cc(C(=O)N2CCN(C(=O)c3cc(OC)c(OC)c(OC)c3)C(CNC(=O)OC(C)C)C2)cc(OC)c1OC (stereo not drawn)
[1]
  CC50: > 100 µM
[2]
  IC50: 25 µM
Plasma
  IC50: 5 µM

## CCCCCCNC(=O)NCC1CN(C(=O)c2cc(OC)c(OC)c(OC)c2)CCN1C(=O)c1cc(OC)c(OC)c(OC)c1 (stereo not drawn)
[1]
  CC50: > 100 µM
[2]
  IC50: 1 µM
Plasma
  IC50: > 10 µM

## CCN(CC)C(=O)OCC1CN(C(=O)c2cc(OC)c(OC)c(OC)c2)CCN1C(=O)c1cc(OC)c(OC)c(OC)c1 (stereo not drawn) [PMS-601]
Rattus norvegicus [3]
  AUC: 1828 ng·h/mL
Rattus norvegicus [4]
  Cmax: 33 ng/mL
Rattus norvegicus [5]
  Cmax: 861 ng/mL
[1]
  CC50: > 1000 µM
[6]
  half-life: 2.29 h
[2]
  IC50: 11 µM
[7]
  logP: 0.8
Plasma
  IC50: 8 µM
[8]
  half-life: 2.14 h
[9]
  bioavailability: 10.9%
Rattus norvegicus [10]
  AUC: 177 ng·h/mL

## COc1cc(C(=O)N2CCN(C(=O)c3cc(OC)c(OC)c(OC)c3)C(CNC(=O)Nc3c(C)cccc3C)C2)cc(OC)c1OC (stereo not drawn)
[1]
  CC50: > 100 µM
[2]
  IC50: 32 µM
Plasma
  IC50: > 10 µM

## CCCN(CCC)C(=O)OCC1CN(C(=O)c2cc(OC)c(OC)c(OC)c2)CCN1C(=O)c1cc(OC)c(OC)c(OC)c1 (stereo not drawn)
[1]
  CC50: > 100 µM
Plasma
  IC50: 0.37 µM
[11]
  inhibition at 100 µM: 66%

## COc1cc(C(=O)N2CCN(C(=O)c3cc(OC)c(OC)c(OC)c3)C(COC(=S)N(C)C)C2)cc(OC)c1OC (stereo not drawn)
[1]
  CC50: > 100 µM
Plasma
  IC50: 1.6 µM
[11]
  inhibition at 100 µM: 76%

## CCCCNC(=O)OCC1CN(C(=O)c2cc(OC)c(OC)c(OC)c2)CCN1C(=O)c1cc(OC)c(OC)c(OC)c1 (stereo not drawn)
[1]
  CC50: > 100 µM
[2]
  IC50: 10 µM
Plasma
  IC50: 0.67 µM

## [3H]COc1c(OC)cc(C(=O)N2CCN(C(=O)c3cc(OC)c(OC)c(OC)c3)C(COC(=O)N(CC)CC)C2)cc1OC (stereo not drawn)
Mus musculus
  Kin: 1.02 µL/s/g

## CCN(CC)C(=S)OCC1CN(C(=O)c2cc(OC)c(OC)c(OC)c2)CCN1C(=O)c1cc(OC)c(OC)c(OC)c1 (stereo not drawn)
[12]
  Activity: Not Active
[1]
  CC50: > 1 µM
Plasma
  IC50: > 5 µM
[13]
  Activity: Toxic

## CCN(CC)C(=O)NCC1CN(C(=O)c2cc(OC)c(OC)c(OC)c2)CCN1C(=O)c1cc(OC)c(OC)c(OC)c1 (stereo not drawn)
[1]
  CC50: > 100 µM
[2]
  IC50: 40 µM
Plasma
  IC50: > 10 µM

## CCCN(CCC)C(=O)NCC1CN(C(=O)c2cc(OC)c(OC)c(OC)c2)CCN1C(=O)c1cc(OC)c(OC)c(OC)c1 (stereo not drawn)
[1]
  CC50: > 100 µM
[2]
  IC50: > 10 µM
Plasma
  IC50: > 10 µM
